Results from ChEMBL document CHEMBL4725317 (Bioorg Med Chem Lett, 2020).
The source made the active and inactive calls. The calls are words filed in the database; no cut-off is given here.

What was measured:
[1] = Stability of compound in human liver microsomes assessed as parent compound remaining at 1 uM measured at 10 mins in presence of NADPH; format: ADME, Microsome; details: liver microsomes, read-out: Stabilty
Procedure, shortened: (§1)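 Test compound at 1 μM with human, mouse or rat liver microsomes (0.5 mg/ml protein) plus NADPH cofactor; final solvents 0.01% DMSO, 0.05% acetonitrile; percent parent remaining at 10 min. Verapamil, cerivastatin and warfarin as positive controls. SD given when multiple batches were tested.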

[2] = Stability of compound in mouse liver microsomes assessed as parent compound remaining at 1 uM measured at 10 mins in presence of NADPH; format: ADME, Microsome; details: read-out: Stabilty; procedure, shortened: as §1
[3] = Stability of compound in rat liver microsomes assessed as parent compound remaining at 1 uM measured at 10 mins in presence of NADPH; format: ADME, Microsome; details: liver microsomes, read-out: Stabilty; procedure, shortened: as §1
[4] = Clearance in Sprague-Dawley rat at 2 mg/kg, iv or 10 mg/kg, po; format: ADME, organism-based; details: in vivo
Procedure, shortened: (§2)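 Male Sprague Dawley rats dosed 2 mg/kg IV (vehicle 20% HPbCD) or 10 mg/kg PO (vehicle 0.5% Methocel); pharmacokinetic parameters derived from plasma exposure.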

[5] = Volume of distribution at steady state in Sprague-Dawley rat at 2 mg/kg, iv or 10 mg/kg, po; format: ADME, organism-based; details: in vivo, read-out: Vdss; procedure, shortened: as §2
[6] = Half life in Sprague-Dawley rat at 2 mg/kg, iv; format: ADME, organism-based; details: in vivo; procedure, shortened: as §2
[7] = AUC (0 to infinity) in Sprague-Dawley rat at 2 mg/kg, iv or 10 mg/kg, po; format: ADME, organism-based; design: dose 10 mg/kg; details: in vivo; procedure, shortened: as §2
[8] = Cmax in Sprague-Dawley rat at 2 mg/kg, iv or 10 mg/kg, po; format: ADME, organism-based; design: dose 10 mg/kg; details: in vivo; procedure, shortened: as §2
[9] = Tmax in Sprague-Dawley rat at 2 mg/kg, iv or 10 mg/kg, po; format: ADME, organism-based; details: in vivo; procedure, shortened: as §2
[10] = Oral bioavailability in Sprague-Dawley rat at 10 mg/kg; format: ADME, organism-based; details: in vivo; procedure, shortened: as §2
[11] = Clearance in C57BL mouse at 5 mg/kg, iv or 20 mg/kg, po; format: ADME, organism-based; details: in vivo
Procedure, shortened: (§3)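 Male C57 black mice given 5 mg/kg IV in 20% HPbCD or 20 mg/kg PO in 0.5% Methocel; plasma pharmacokinetic parameters derived from these dosings.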

[12] = Volume of distribution at steady state in C57BL mouse at 5 mg/kg, iv or 20 mg/kg, po; format: ADME, organism-based; details: in vivo, read-out: Vdss; procedure, shortened: as §3
[13] = Half life in C57BL mouse at 5 mg/kg, iv; format: ADME, organism-based; details: in vivo; procedure, shortened: as §3
[14] = AUC (0 to infinity) in C57BL mouse at 5 mg/kg, iv or 20 mg/kg, po; format: ADME, organism-based; design: dose 20 mg/kg; details: in vivo; procedure, shortened: as §3
[15] = Cmax in C57BL mouse at 5 mg/kg, iv or 20 mg/kg, po; format: ADME, organism-based; design: dose 20 mg/kg; details: in vivo; procedure, shortened: as §3
[16] = Tmax in C57BL mouse at 5 mg/kg, iv or 20 mg/kg, po; format: ADME, organism-based; details: in vivo; procedure, shortened: as §3
[17] = Oral bioavailability in C57BL mouse at 20 mg/kg; format: ADME, organism-based; details: in vivo; procedure, shortened: as §3
Rattus norvegicus [18] = assay: Hypoglycemic activity in overnight fasted Sprague-Dawley rat assessed as percent reduction in blood glucose AUC at 1 mg/kg, po measured after 4 hrs post glucose challenge by OGTT relative to control; format: functional; design: scale not given: the % may be the effect or the level left
Procedure, shortened: (§4)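 Overnight-fasted SD rats dosed orally at 1 or 10 mg/kg in 0.5% Methocel (vehicle controls) 60 min before oral glucose challenge. […] N=8 per group; mean ± SEM; one-way ANOVA-Dunnett.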

Rattus norvegicus [19] = assay: Hypoglycemic activity in overnight fasted Sprague-Dawley rat assessed as percent reduction in blood glucose AUC at 10 mg/kg, po measured after 4 hrs post glucose challenge by OGTT relative to control; format: functional; design: scale not given: the % may be the effect or the level left; procedure, shortened: as §4
[20] = In vivo inhibition of SGLT1/2 in overnight fasted Sprague-Dawley rat assessed as amount of urinary glucose excretion assessed per 4 hrs at 1 mg/kg, po; format: functional; procedure, shortened: as §4
[21] = In vivo inhibition of SGLT1/2 in overnight fasted Sprague-Dawley rat assessed as amount of urinary glucose excretion assessed per 4 hrs at 10 mg/kg, po; format: functional; procedure, shortened: as §4
Rattus norvegicus [22] = assay: In vivo inhibition of SGLT1/2 in overnight fasted po dosed Sprague-Dawley rat assessed as reduction in blood glucose by OGTT; format: functional, organism-based; details: dose mg/kg 1-10
Rattus norvegicus [23] = assay: Hypoglycemic activity in overnight fasted po dosed Sprague-Dawley rat assessed as reduction in blood glucose treated 60 mins prior to glucose challenge by OGTT; format: functional, organism-based; details: dose mg/kg 1-10, time 60.0 min
Rattus norvegicus [24] = assay: Hypoglycemic activity in overnight fasted po dosed Sprague-Dawley rat assessed as reduction in blood glucose AUC treated 60 mins prior to glucose challenge and measured up to 120 mins by OGTT; format: functional, organism-based; details: dose mg/kg 1-10, time 60.0 min
Mus musculus [25] = assay: Antihyperglycemic activity in db/db mouse assessed as decrease in blood glucose level at 10 mg/kg, po administered as single dose measured up to 24 hrs; format: functional, organism-based; details: time hrs <=24
Procedure, shortened: (§5)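 Male db/db mice given a single oral 10 mg/kg dose or vehicle; fed blood glucose followed up to 24 h and 24-h urinary glucose excretion collected. Mean ± SE versus vehicle controls.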

Mus musculus [26] = assay: Antihyperglycemic activity in db/db mouse assessed as increase in urinary glucose excretion at 10 mg/kg, po administered as single dose measured up to 24 hrs; format: functional, organism-based; details: time hrs <=24; procedure, shortened: as §5

With `COc1cc(O)c([C@@H]2O[C@H](CO)C(F)(F)[C@H](O)[C@H]2O)cc1Cc1ccc2c(c1)CCCO2` as the molecule, how does the remaining at 10 min, 1 µM [1] read?
Its remaining at 10 min, 1 µM is 95%.

And the remaining at 10 min, 1 µM [2]?
Its remaining at 10 min, 1 µM is 85%.

What about the remaining at 10 min, 1 µM [3] of the same molecule?
Its remaining at 10 min, 1 µM is 57%.

And the clearance [4]?
The clearance was 4.54 L/h/kg.

And the Vd [5]?
The Vd was 3.85 L/kg.

And the half-life [6]?
The half-life was 137 min.

And the AUC(0-inf) [7]?
The AUC(0-inf) was 0.524 µg·h/mL.

What about the Cmax [8] of the same molecule?
The Cmax was 0.258 µg/mL.

What about the Tmax [9] of the same molecule?
The Tmax was 15 min.

And the bioavailability [10]?
Its bioavailability is 22.3%.

And the clearance [11]?
The clearance was 1.14 L/h/kg.

And the Vd [12]?
The Vd was 0.96 L/kg.

What about the half-life [13] of the same molecule?
The half-life was 49.8 min.

What about the AUC(0-inf) [14] of the same molecule?
Its AUC(0-inf) is 9.16 µg·h/mL.

And the Cmax [15]?
Its Cmax is 4.68 µg/mL.

And the Tmax [16]?
Its Tmax is 60 min.

What about the bioavailability [17] of the same molecule?
The bioavailability was 52.1%.

And the Activity (Rattus norvegicus [18])?
Its Activity is 38.3%.

And the Activity (Rattus norvegicus [19])?
The Activity was 60.7%.

What about the Activity [20] of the same molecule?
The Activity was 0.002 g.

And the Activity [21]?
Its Activity is 0.2 g.

And the inhibition (Rattus norvegicus [22])?
Its inhibition is “Dose-dependent effect”.

What about the Activity (Rattus norvegicus [23]) of the same molecule?
Its Activity is “Dose-dependent effect”.

And the Activity (Rattus norvegicus [24])?
Its Activity is “Dose-dependent effect”.

What about the Activity (Mus musculus [25]) of the same molecule?
The Activity was “Active”.

What about the Activity (Mus musculus [26]) of the same molecule?
Its Activity is “Active”.
